Laboratory results as given in PubChem BioAssay.
Records with an inconclusive call do not appear.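 Rule for the calls, unless noted: active = inhibition over a set limit, the all-compound mean plus 3 SD, in both replicate runs; inconclusive = over that limit in just one replicate run; inactive = at or under that limit in both runs.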

How the values were obtained:
[1] = OD615 S. cerevisiae growth inhibition, permissive medium, pilot counter-assay, permissive growth control for S. cerevisiae lifespan shortening project (AID 705;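 active = growth inhibition above 25% in both replicates, a cutoff set 3 SD above the mean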); details: OD615, 24 h, at 10 µM, hits give high values
Outline: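 Material: engineered DeaD yeast; compound dosing: one dose 10 µM, DMSO 0.25% final; measure: yeast growth inhibition indicated by reduced 24 h OD615; detection: OD615 turbidity read; incubation: cells pre-grown 4 h, then 24 h compound exposure, 30 °C humidified; medium: permissive synthetic complete medium with raffinose and galactose carbon sources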

[2] = Restrictive medium S. cerevisiae growth inhibition, OD615, pilot screen of yeast lifespan reduction project, restrictive growth control (AID 706;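 active = growth inhibition above a set limit, 3 SD over mean compound inhibition, in both replicates, cut at about 43% in these data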;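 note: modified DeaD lifespan yeast strain shifted to restrictive glucose medium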); details: OD615, 48 h, at 10 µM, hits give high values
Outline: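 material = engineered S. cerevisiae DeaD strain | medium = glucose-based CSMM-D restrictive medium | times = 4 h pre-incubation, 48 h exposure at 30 °C | technique = OD615 absorbance reading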

[3] = viability gain of MRP-1-high H69AR cells under doxorubicin, pilot screen, MRP-1 activator project, CellTiter-Glo, duplicate (AID 807;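 active = viability increase at or above a cutoff of the median across tested compounds plus 3 SD, cut at about 8.5% in these data, passing the limit was not always enough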;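 note: compound pretreatment 18-22 h then 72 h combined with doxorubicin; 0% = doxorubicin alone and 100% = vehicle without doxorubicin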); details: H69AR viability with doxorubicin, CellTiter-Glo luminescence; at 10 µM; hits give high values
[4] = growth suppression of beta-catenin knockout HCT116, pilot screen, human colon tumor cells (AID 823;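 active = cell viability at or below a set limit in both duplicate runs, the limit being the all-compound median minus 4 SD, cut at about 23% in these data, passing the limit was not always enough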;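 note: 0% = wells killed by 20 µM Hyamine and 100% = untreated DMSO cell wells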); details: CellTiter-Glo, 60 h, at 10 µM, hits give low values
[5] = growth suppression of PTEN-deleted HCT116, pilot screen, cell-based, HCT116 clonal line, CellTiter-Glo (AID 824;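 active = viability at or below 27.92% in each of two runs, the all-compound median minus 4 SD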;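 note: 0% = 20 µM Hyamine control and 100% = vehicle cell control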); details: 60 h, at 10 µM, hits give low values
[6] = inhibitors of the yeast RAM network, pilot screen, dse1pr::URA3 reporter, 5-FOA selection (AID 869);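 note: 0% = DMSO wells with no growth and 100% = 10 µM 1-NA-PP1 with full growth; RAM network block rescues cells from 5-FOA so hits raise OD615 growth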; details: S. cerevisiae dse1pr::URA3 5-FOA growth, OD615, 2 d; at 10 µM; hits give high values; strain carries analog-sensitive mutant Cbk1 kinase
[7] = RAM signaling pathway blockade in yeast – S. cerevisiae, Pdr1DBD-CYC8 efflux-inhibited sensitized strain, primary screen (AID 1298;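 active = RAM network inhibition above 8.4% in each of two replicates, 3 SD over the compound average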;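 note: 0% = DMSO untreated cells without growth and 100% = 10 µM 1-NA-PP1 full growth; higher means more yeast growth rescued from 5-FOA killing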); details: S. cerevisiae cbk1-as DSE1-URA3 strain, 5-FOA growth OD615, 2 d; at 50 µM; hits give high values

COCc1cc(C)nc2sc(C(=O)N3CCN(c4ccccc4)CC3)c(N)c12
inactive: growth inhibition [1] -3.52% | growth inhibition [2] 2.86% | viability increase [3] -0.4% | viability [4] 89% | viability [5] 86.8% | inhibition [6] 1.76% | RAM network inhibition [7] 3.05%

Cc1ccc2oc(=O)c3cnn(CC(=O)NC4CCC(C)CC4)c3c2c1 (stereo not drawn)
inactive: growth inhibition [1] -14.1% | growth inhibition [2] -15.1% | viability increase [3] 0.16% | viability [4] 94.4% | viability [5] 86% | inhibition [6] 1.02% | RAM network inhibition [7] 2.93%

CCc1ccc2nc(NC3=NCN(CCOC)CN3)nc(C)c2c1
inactive: growth inhibition [1] -2.2% | growth inhibition [2] -4.05% | viability increase [3] -2.81% | viability [4] 63% | viability [5] 66.9% | inhibition [6] 1.18% | RAM network inhibition [7] -1.8%

CCN1CCN(c2cc(C)c3cc(NC(=O)Cc4ccc(OC)c(OC)c4)ccc3n2)CC1
inactive: growth inhibition [1] -15.9% | growth inhibition [2] -16.5% | viability increase [3] -5.64% | viability [4] 75.5% | viability [5] 77.2% | inhibition [6] 3.25% | RAM network inhibition [7] -0.95%

Cc1c(C(=O)N2CCN(CCc3ccccc3)CC2)oc2ccccc12
inactive: growth inhibition [1] -0.01% | growth inhibition [2] 7.52% | viability increase [3] -1.75% | viability [4] 100% | viability [5] 94.7% | inhibition [6] 0.455% | RAM network inhibition [7] 1.34%

COc1ccc(S(=O)(=O)N2CCC(C(=O)N3CCc4ccccc4C3)CC2)cc1OC
inactive: growth inhibition [1] 1.07% | growth inhibition [2] 1.26% | viability increase [3] -2.24% | viability [4] 89.4% | viability [5] 87.6% | inhibition [6] -0.455% | RAM network inhibition [7] 5.37%

COCCCN1CC23C=CC(O2)C(C(=O)O)C3C1=O (stereo not drawn)
inactive: growth inhibition [1] 2.65% | growth inhibition [2] -2.98% | viability increase [3] -1.24% | viability [4] 102% | viability [5] 106% | inhibition [6] -0.105% | RAM network inhibition [7] 4.16%

CC1CC(C)CN(c2nc3c(c(=O)[nH]c(=O)n3C)n2CCSc2nc3ccccc3o2)C1 (stereo not drawn)
inactive: growth inhibition [1] -8.58% | growth inhibition [2] -7.3% | viability increase [3] -2.41% | viability [4] 93.2% | viability [5] 93.6% | inhibition [6] 0.335% | RAM network inhibition [7] -0.32%

CCC/C(=C1/C(=O)CC(C)(C)C(C(=O)OC)C1=O)N1CCCC1 (stereo not drawn)
inactive: growth inhibition [1] -4.46% | growth inhibition [2] 5.2% | viability increase [3] -1.41% | viability [4] 95.1% | viability [5] 97.5% | inhibition [6] 1.51% | RAM network inhibition [7] -2.05%

O=C(c1ccc2c(c1)C(=O)N(Cc1ccco1)C2O)N1CCOCC1 (stereo not drawn)
inactive: growth inhibition [1] 1% | growth inhibition [2] -5.05% | viability increase [3] -2.58% | viability [4] 109% | viability [5] 98.3% | inhibition [6] 2.12% | RAM network inhibition [7] 1.94%

CC(=O)Nc1c(-c2ccccc2)nc2ncccn12
inactive: growth inhibition [1] -4.64% | growth inhibition [2] -5.57% | viability increase [3] -0.33% | viability [4] 108% | viability [5] 95.4% | inhibition [6] 2.77% | RAM network inhibition [7] 0.97%

Cc1ccc(-c2nc(CS(=O)CC(=O)NC3CCCC3)c(C)o2)cc1 (stereo not drawn)
inactive: growth inhibition [1] 5.52% | growth inhibition [2] 2.53% | viability increase [3] -4.16% | viability [4] 92.9% | viability [5] 91.4% | inhibition [6] 1.08% | RAM network inhibition [7] 5.29%

CCc1ccc(C2CC(c3ccc(Cl)cc3)n3nc(N)nc3N2)cc1 (stereo not drawn)
inactive: growth inhibition [1] 3.64% | growth inhibition [2] 17.7% | viability increase [3] 1.85% | viability [4] 101% | viability [5] 90.4% | inhibition [6] 1.53% | RAM network inhibition [7] 2.02%

Cc1cc(-c2nnco2)c(C)n1-c1ccc(F)cc1
inactive: growth inhibition [1] -8.75% | growth inhibition [2] -5.7% | viability increase [3] -2.15% | viability [4] 84.2% | viability [5] 85.3% | inhibition [6] 0.83% | RAM network inhibition [7] 4.69%

O=c1c2ccccc2ncn1-c1ccc2c(c1)OCCO2
inactive: growth inhibition [1] -2.29% | growth inhibition [2] -19.6% | viability increase [3] -0.34% | viability [4] 101% | viability [5] 94% | inhibition [6] 0.6% | RAM network inhibition [7] 0.78%

N#CC1=C(c2ccccc2)N=P(N2CCOCC2)(N2CCOCC2)N=C1N1CCOCC1
inactive: growth inhibition [1] -6.26% | growth inhibition [2] -16.2% | viability increase [3] 0.57% | viability [4] 103% | viability [5] 107% | inhibition [6] 1.39% | RAM network inhibition [7] 0.33%

COC(=O)c1ccc(C2C(C(=O)Nc3ccc(C)cc3C)=C(C)Nc3ncnn32)cc1 (stereo not drawn)
inactive: growth inhibition [1] 2.06% | growth inhibition [2] 9.76% | viability increase [3] -2.32% | viability [4] 97.2% | viability [5] 92.9% | inhibition [6] 2.46% | RAM network inhibition [7] 8.36%

O=C(CN(Cc1ccccc1F)S(=O)(=O)c1ccc(Cl)cc1)NCCCO
inactive: growth inhibition [1] -12.7% | growth inhibition [2] -2.21% | viability increase [3] -2.15% | viability [4] 102% | viability [5] 93.7% | inhibition [6] 0.495% | RAM network inhibition [7] 1.84%

CCCn1c(CN2CCCCC2C)nc2c1c(=O)n(C)c(=O)n2C (stereo not drawn)
inactive: growth inhibition [1] -7.96% | growth inhibition [2] -3.75% | viability increase [3] -0.39% | viability [4] 88.7% | viability [5] 83.9% | inhibition [6] 1.64% | RAM network inhibition [7] 8.45%

CC(NC(=O)c1ccc2c(c1)OCO2)C1CCCO1 (stereo not drawn)
inactive: growth inhibition [1] -3.77% | growth inhibition [2] 7.33% | viability increase [3] -0.15% | viability [4] 96.8% | viability [5] 94.5% | inhibition [6] 1.44% | RAM network inhibition [7] -0.53%

COc1cccc(CN2CCNC(=O)C2CC(=O)O)c1OC (stereo not drawn)
inactive: growth inhibition [1] -18.3% | growth inhibition [2] -12.7% | viability increase [3] -2.76% | viability [4] 101% | viability [5] 97% | inhibition [6] 1.81% | RAM network inhibition [7] 2.85%

CCOC(=O)N1CCC(c2cc(=O)n3[nH]c(-c4ccccc4)cc3n2)CC1
inactive: growth inhibition [1] 2.9% | growth inhibition [2] -2.34% | viability increase [3] -1.16% | viability [4] 102% | viability [5] 95.3% | inhibition [6] 3.11% | RAM network inhibition [7] 9.15%

COc1cc(N)ccc1Cc1ccc(N)cc1OC
inactive: growth inhibition [1] -5.34% | growth inhibition [2] -2.19% | viability increase [3] -4.54% | viability [4] 85.9% | viability [5] 90.8% | inhibition [6] -0.06% | RAM network inhibition [7] 6.85%

O=C(Cn1ncc2c(=O)oc3ccccc3c21)NCC1COc2ccccc2O1 (stereo not drawn)
inactive: growth inhibition [1] 4.09% | growth inhibition [2] -10.9% | viability increase [3] -1.36% | viability [4] 103% | viability [5] 98.2% | inhibition [6] 2.72% | RAM network inhibition [7] 3.56%
